Screening data (PubChem BioAssay)
Hits are enriched below; roughly 2.4% of the tested compounds scored in any of these assays.
IMP-1 inhibitor = inhibitors of Pseudomonas aeruginosa IMP-1 metallo-beta-lactamase; AID 1556; inhibition, % at 5.6 µM; purified IMP-1, nitrocefin hydrolysis, epi-absorbance fluorescence; 290,000 tested, 0.45% active;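 active = inhibition above the mean plus 3 SD of all compounds in the same screening run, cut at about 4.5% in these data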
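System: Purified IMP-1 | Read-out basis: Percent enzyme inhibition | Controls: IMP-1 with DMSO as 0%, enzyme-free DMSO as 100% | Replicates: One well per compound | Doses: 5.6 µM nominal single concentration | Detection: Epi-absorbance fluorescence, 480 nm excitation, 530 nm emission | Incubation: 25 °C, 15 min preincubation, 25 min reaction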
HGIII-sPLA2 inh = Inhibits HGIII-sPLA2 liposome hydrolysis, primary screen. Q9NZ20. QFRET BODIPY PC-A2 liposome hydrolysis, fluorescence. inhibition, % at 12.2 µM. 370,000 tested, 0.56% active;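 active = inhibition above mean plus 3 SD of compounds lying within the high and low control bounds, cut at about 19% in these data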
Target sequence (Q9NZ20 whole entry, looked up): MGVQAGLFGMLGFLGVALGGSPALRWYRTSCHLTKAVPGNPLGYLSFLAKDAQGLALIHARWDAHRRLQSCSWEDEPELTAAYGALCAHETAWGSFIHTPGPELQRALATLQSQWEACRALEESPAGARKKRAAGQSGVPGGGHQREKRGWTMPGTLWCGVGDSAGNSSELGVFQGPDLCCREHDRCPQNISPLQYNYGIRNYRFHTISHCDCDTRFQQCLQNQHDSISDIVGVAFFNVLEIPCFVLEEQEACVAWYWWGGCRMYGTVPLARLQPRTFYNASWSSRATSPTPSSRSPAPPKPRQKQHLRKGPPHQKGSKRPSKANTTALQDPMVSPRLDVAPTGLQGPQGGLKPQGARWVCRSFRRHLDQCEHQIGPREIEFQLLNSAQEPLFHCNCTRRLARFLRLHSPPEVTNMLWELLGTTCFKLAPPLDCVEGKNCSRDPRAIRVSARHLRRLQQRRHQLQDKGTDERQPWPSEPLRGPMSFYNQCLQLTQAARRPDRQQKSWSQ
VIM-2 inh = inhibitors of Pseudomonas aeruginosa VIM-2 metallo-beta-lactamase. inhibition, % at 5.6 µM. 290,000 tested, 0.89% active. purified VIM-2, nitrocefin hydrolysis, epi-absorbance fluorescence;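 active = inhibition above the mean of all tested compounds plus 3 SD, cutoff set per screening run, cut at about 7.5% in these data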;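 also: red hydrolysis product quenches plate fluorescence so inhibitors raise well fluorescence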
PfM18AAP inh = PfM18AAP enzyme inhibition; recombinant PfM18AAP, H-Glu-NHMec fluorogenic cleavage; inhibition, % at 7.35 µM; 290,000 tested, 1.2% active;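 active = inhibition above the campaign mean inhibition over all tested compounds plus 3 SD, cut at about 28% in these data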
Numbers stand for hits; . = inactive; / = no result given.

SMILES	IMP-1 inhibitor	HGIII-sPLA2 inh	VIM-2 inh	PfM18AAP inh
COc1ccc([N+](=O)[O-])cc1NC(=O)C(C)NNC(=O)c1cccc([N+](=O)[O-])c1 (stereo not given)	/	.	/	/
O=C(CSc1ncn[nH]1)Nc1ccc(S(=O)(=O)Nc2ncccn2)cc1	.	.	.	30
CCn1nc(C(=O)NNC(=O)COc2ccc(OC)cc2)c2ccccc2c1=O	.	.	.	.
C=CCn1c(=N)c(C(=O)NCCCOC)cc2c(=O)n3cc(C)ccc3nc21	.	.	11	.
CC(NCc1cc(Br)ccc1OCC(=O)NCc1ccccc1)c1ccccc1 (stereo not given)	.	.	.	.
CC(=O)c1nc(N2C(=O)CC(Cc3cccc(C)c3)C2=O)sc1C (stereo not given)	16.6	.	.	.
COc1ccc(NS(=O)(=O)c2cccc(C(=O)NNC(=O)c3ccc(C)o3)c2)cc1	/	.	/	/
O=C(NC1CCCCC1)Oc1cc2oc(=O)sc2cc1Br	.	.	.	31
Cc1cc(OCC(O)CN2CCCC2)cc(C)c1Cl (stereo not given)	.	.	.	.
O=C(CCN1C(=O)/C(=C\c2ccco2)SC1=S)Nc1ccc(C(=O)O)c(O)c1	8.0	.	.	29.8
Cc1cc(NC(=O)CN2CCN(S(=O)(=O)c3ccc(Cl)cc3)CC2)no1	.	.	.	.
CCSC1=NCCN1S(=O)(=O)c1ccccc1	.	.	.	.
N#Cc1cccc2c1-c1ccccc1/C2=N/NC(N)=O	.	/	10.4	.
CC1=NN(C(N)=S)C(=O)C1N=Nc1ccc(O)cc1 (stereo not given)	.	.	.	29
COc1ccc(C(=O)N[C@@H]2CC[C@@]34CCCN3C(=O)CCC[C@H]4[C@H]2C)cc1	/	.	/	/
Cc1ccc(-c2n[nH]c(=O)c3ccccc23)cc1S(=O)(=O)NCCO	.	.	.	.
Cc1cc[n+](-c2[nH]c(=O)sc2/C=N/N=C(\[O-])c2ccncc2)cc1C	.	.	.	29
Cc1cc(OC(C)C(=O)NC2CC(C)(C)NC(C)(C)C2)c2c(C)c(C)c(=O)oc2c1 (stereo not given)	/	.	/	/
CCN1CCCC1Cn1cnc2c([nH]c3cccc(Cl)c32)c1=O (stereo not given)	.	.	8.2	.
CCOc1ccc(CNC(=S)Nc2ccccc2)cc1Cl	6.3	.	.	.
Clc1cccc(CNC2CCC23CCCCC3)c1 (stereo not given)	/	.	/	/
Cc1ccc(S(=O)(=O)/N=C2/C=C(Sc3ncn[nH]3)C(=O)c3ccccc32)cc1	.	/	.	51.2
C#CCCCN([C@@H](CC(C)C)C(=O)OC)S(=O)(=O)c1ccc(F)cc1Br	/	.	/	/
Cc1cc(/C=N/n2c(COc3ccccc3)nc3ccccc3c2=O)c(O)c([N+](=O)[O-])c1	.	39	.	.
CCOc1ccc(NC(=O)/C=C/c2ccccc2)c([N+](=O)[O-])c1	4.8	.	.	.
SMILES	IMP-1 inhibitor	HGIII-sPLA2 inh	VIM-2 inh	PfM18AAP inh
O=C(CN1C(=O)/C(=C\c2ccco2)SC1=S)Nc1ccc(O)cc1C(=O)O	.	.	.	38.8
O=C(NCc1ccccc1)C(C1CC1)n1c(Cc2cc(F)cc(F)c2)nc2ccccc21 (stereo not given)	/	.	/	/
CC1(C)CC(=O)C2=C(C1)OC(N)=C(C#N)[C@@H]2c1ccccc1[N+](=O)[O-]	.	.	.	29
O=C1/C(=C/c2cccs2)CCC/C1=C\c1cccs1	5.6	.	.	.
C/C(=N\Nc1nccnc1Cl)c1ccc(O)cc1	.	.	.	.
O=C(O[C@@H]1Cc2c(O)cc(O)cc2O[C@@H]1c1cc(O)c(O)c(O)c1)c1cc(O)c(O)c(O)c1	.	/	.	64
O=C1/C(=C\c2ccco2)SC(=S)N1C1CCS(=O)(=O)C1 (stereo not given)	7.3	.	.	29.3
Cc1nnc2c3ccccc3c(-c3ccc(O)cc3)nn12	.	.	10	.
C[C@H]1CNC(=O)C(=O)N1C[C@H](Cc1ccc(O)cc1)NC(=O)CC12CC3CC(CC(C3)C1)C2	8.4	.	.	.
CN(C)CCSc1nc(N)c2c3c(sc2n1)CN(C)CC3	.	.	.	.
Cc1ccc(S(=O)(=O)N/N=C2/CCCCC2C2CCCCC2)cc1[N+](=O)[O-] (stereo not given)	.	.	.	.
OCCN1CCN(CC(O)COc2ccc(C34CC5CC(CC(C5)C3)C4)cc2)CC1 (stereo not given)	.	.	.	.
O=C(CSc1nnc(NC(=O)c2ccc(F)cc2)s1)NCc1ccco1	.	.	11.7	.
Cc1nc(SCc2nc3ccccc3[nH]2)c2oc3ccc(Br)cc3c2n1	/	.	/	/
COc1ccccc1N1CCN(C(=O)c2ccccc2N(C)S(=O)(=O)c2ccc(C)cc2)CC1	.	.	.	.
Cc1ccc([C@H]2C[C@H](n3cc(C4CC4)nn3)[C@@H](O)CN2CC2CCCCC2)cc1	/	.	/	/
O=[N+]([O-])c1ccc(/C=C/C2=NN(c3ccccc3)C(c3ccco3)C2)o1 (stereo not given)	5.5	.	.	.
COc1cccc(CNc2ccccn2)c1O	.	.	.	.
COC(=O)[C@]12CCCCC=C1N(Cc1ccc3c(c1)OCO3)C(=O)[C@H](CC(=O)NCCCN1CCCC1=O)C2	/	.	/	/
CN(C)CCN(C)Cc1c2ccccc2c(CN(C)CCN(C)C)c2ccccc12	.	.	.	29
CCOc1ccc(NC(=O)c2nn(C)c(C(=O)Nc3ccc(OCC)cc3)c2[N+](=O)[O-])cc1	.	.	.	.
Cc1c(OCC(=O)N[C@@H](Cc2ccccc2)C(=O)O)ccc2c3c(c(=O)oc12)CCC3	.	.	12	.
CCc1nnc2c(N(C)S(=O)(=O)c3ccc(C)cc3)nc3ccccc3n12	.	.	.	.
Cc1cc(=O)oc2cc(OCC(O)Cn3ccnc3)ccc12 (stereo not given)	.	.	10	.
CNc1nc(Cl)nc(NC(C)(C)C)n1	.	.	.	.
SMILES	IMP-1 inhibitor	HGIII-sPLA2 inh	VIM-2 inh	PfM18AAP inh
Cc1cccn2c(=O)c3cc(C(=O)N4CCCCC4C)sc3nc12 (stereo not given)	/	.	/	/
CC1=NN(c2nc(-c3ccccc3)cs2)C(=O)C1	.	.	.	.
O=C(O)Cc1sc(N/N=C\c2ccccc2)nc1-c1ccccc1	.	23	.	.
Cc1nc(N2CCN(Cc3nc4ccccc4[nH]3)CC2)c2oc3ccccc3c2n1	.	.	11.5	.
COc1ccc(NC(=O)c2oc3ccccc3c2NC(=O)C2CC2)cc1OC	.	.	9.0	.
O=C(c1ccccc1)N1CCN(CC2CC=CCC2)CC1 (stereo not given)	.	.	.	32
Cc1c(OC(C)C(=O)NCCN2CCOCC2)ccc2c3c(c(=O)oc12)CCCC3 (stereo not given)	.	.	9.6	.
COCCN(CCOC)c1cc(C)c(C#N)c2nc3ccccc3n12	.	.	.	.
C/C(C=NNC(=O)CSc1nc2ccccc2n1Cc1ccccc1Cl)=C\c1ccccc1	/	.	/	/
O=C(NNC(=O)c1cccs1)c1ccc(Cl)c(S(=O)(=O)N2CCCC2)c1	/	.	/	/
CC(C(=O)O)N1C(=O)/C(=C/C=C/c2ccco2)SC1=S (stereo not given)	5.8	.	.	.
CN(c1ccccc1)S(=O)(=O)c1cccc(C(=O)Nc2ccc(N3CCOCC3)cc2)c1	/	.	/	/
COc1ccc2ccccc2c1C(=O)/C=C\c1ccoc1	6.6	.	.	.
Cc1ccc2nc3c(cc(C(=O)NC4CCCC4)c(=N)n3C3CCCCC3)c(=O)n2c1	.	.	12	.
O=C(O)CC1S/C(=N/N=C/c2ccccn2)NC1=O (stereo not given)	.	.	.	.
Cc1nc2c(=O)[nH]c(=S)n(C)c2nc1C	.	21	.	.
Cn1c(SCC(=O)Nc2ccc(C(=O)O)cc2)nnc1-c1ccccn1	/	.	/	/
COc1cccc(CN2CCC2(C)C(=O)NCc2cccc(C(F)(F)F)c2)c1OC (stereo not given)	/	.	/	/
